Measured values as given in PMC6106105 (Journal of the Endocrine Society, 2018).
Like-named read-outs stand apart in the source and are kept apart here. Numbered stars: 1 amine (or outer) side, 2 acyl side, 3 side chain; on linkers, the order of the positions; unused ones are H or OH. Square brackets hold non-standard residues; d marks the D form. Side chains are listed from the residue outwards. Peptide text beside a SMILES is read from it. * marks the point of attachment. Ethylenediamine = C(CN[*:2])N[*:1]; Hyp = O=C(O)[C@@H]1C[C@@H](O)CN1; Phg = N[C@H](C(=O)O)c1ccccc1; CO = O=C([*:1])[*:2]; Bn = c1ccc(C*)cc1

Experiments:
rat Sstr2A [1] = molecular target: T1, rat Sstr2A (Rattus norvegicus, UniProt P30680); format: cell-based; conditions: for Emax: read-out: cAMP Emax
GH4C1 cells = assay: Membrane potential; format: cell-based, rat; conditions: for hyperpolarization response (agonist, in words): 100 nM (Fig. 3A)
Outline: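 Rat GH4C1 cells grown in F12 with 12.5% horse serum and 2.5% FBS, plated 150,000/well on poly-D-ornithine. Loaded 30 min with FLIPR Membrane Potential blue dye in HEPES-buffered saline, pH 7.4, then equilibrated 15 min at 37°C. After 30 s baseline, agonist was added and fluorescence read for 180 s (ex 530/em 565 nm). Output was F1/F0 minus control trace, averaged over three wells.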

rat Sstr2A [2] = molecular target: T1, rat Sstr2A; assay: Membrane potential; format: cell-based; conditions: read-out: Hyperpolarization Emax
rat Sstr2A [3] = molecular target: T1, rat Sstr2A; assay: Sstr2A receptor internalization, cell surface ELISA in GH12C1-Sstr2A cells; format: cell-based; conditions: for Emax: read-out: Internalization Emax

T1 sequence (P30680 whole entry): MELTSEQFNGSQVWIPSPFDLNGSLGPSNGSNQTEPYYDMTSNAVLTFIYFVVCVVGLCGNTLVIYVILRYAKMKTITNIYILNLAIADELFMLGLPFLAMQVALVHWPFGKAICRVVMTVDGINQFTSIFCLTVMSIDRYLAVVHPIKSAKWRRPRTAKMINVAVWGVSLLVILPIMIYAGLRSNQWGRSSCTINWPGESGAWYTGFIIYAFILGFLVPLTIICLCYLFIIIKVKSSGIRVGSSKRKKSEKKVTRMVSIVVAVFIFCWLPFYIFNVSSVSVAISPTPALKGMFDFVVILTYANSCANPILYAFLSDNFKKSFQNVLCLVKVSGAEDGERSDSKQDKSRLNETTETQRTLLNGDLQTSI

Row | Emax (rat Sstr2A [1]) [%] | Emax at 0.1 µM (rat Sstr2A [2]) [%] | Emax (rat Sstr2A [3]) [%] | Molecule | hyperpolarization response (agonist, in words) (GH4C1 cells) | other results
1 | 100 | 107 | 100 | C[C@@H](O)[C@@H]1NC(=O)[C@H](CCCCN)NC(=O)[C@@H](Cc2c[nH]c3ccccc23)NC(=O)[C@H](Cc2ccccc2)NC(=O)[C@@H](NC(=O)[C@H](N)Cc2ccccc2)CSSC[C@@H](C(=O)N[C@H](CO)[C@@H](C)O)NC1=O [Octreotide, octreotide] | equivalent to that of SS14 | –
2 | 100 | – | 5 | NCCCC[C@@H]1NC(=O)[C@@H](Cc2c[nH]c3ccccc23)NC(=O)[C@H](c2ccccc2)NC(=O)[C@@H]2C[C@@H](OC(=O)NCCN)CN2C(=O)[C@H](Cc2ccccc2)NC(=O)[C@H](Cc2ccc(OCc3ccccc3)cc2)NC1=O [SOM230, pasireotide diaspartate] (cyclo([Hyp]([CO-Ethylenediamine])[Phg][dW]KY(Bn)F); ring closure inferred) | – | EC50 (rat Sstr2A [1]): 58 ± 7 nM; Emax at 1 µM (rat Sstr2A [2]): 5%; Kd (rat Sstr2A [3]): 243 ± 63 nM; shift in SS14 potency for receptor internalization after SOM230 pretreatment (Schild-plot analysis) (rat Sstr2A [3]; SOM230 2 µM, 5-minute pretreatment, kept present throughout): 8.7 fold
3 | 100 | 100 | 100 | C[C@H](N)C(=O)NCC(=O)N[C@H]1CSSC[C@@H](C(=O)O)NC(=O)[C@H](CO)NC(=O)[C@H]([C@@H](C)O)NC(=O)[C@H](Cc2ccccc2)NC(=O)[C@H]([C@@H](C)O)NC(=O)[C@H](CCCCN)NC(=O)[C@H](Cc2c[nH]c3ccccc23)NC(=O)[C@H](Cc2ccccc2)NC(=O)[C@H](Cc2ccccc2)NC(=O)[C@H](CC(N)=O)NC(=O)[C@H](CCCCN)NC1=O [SS14, Somatostatin] | – | –
4 | – | – | – | Des-AA^1,2,5-[DTrp^8,IAmp^9,^125ITyr^11]-Cbm-SRIF [Rivier #27] | largely ineffective | –
5 | – | – | – | H-p-Chloro-Phe-D-Cys-β-(3-pyridyl)-Ala-D-Trp-Lys-tBu-Gly-Cys-2-Nal-NH2 trifluoroacetate salt [PRL-2915] | – | effect on hyperpolarization response produced by SS14 (GH4C1 cells; PRL-2915 (1 µM), SS14 (1 µM), 15 minutes pretreatment): eliminated most of the hyperpolarization response
